Data on 4 molecules can be found in ChEMBL document CHEMBL5696442, “Discovery of type II inhibitors of TGFβ-activated kinase 1 (TAK1) and mitogen-activated protein kinase kinase kinase kinase 2 (MAP4K2)” (J Med Chem, 2015).

Each structure is given as a SMILES string.

Assay [1] addresses p38 delta/gamma (Homo sapiens) (UniProt O15264+P53778). The assay can be described thus: Inhibition of p38delta/gamma Lys2 labeling site in human A-375 cells at 5 uM by KiNativ Profiling analysis relative to control. The class given is cell-based.
The target of assay [2] is Tyrosine-protein kinase Fyn (Homo sapiens) (UniProt P06241). The assay can be described thus: Inhibition of FYN ACT labeling site in human A-375 cells at 5 uM by KiNativ Profiling analysis relative to control. The class given is cell-based.
Assay [3] has as its target Serine/threonine-protein kinase 10 (Homo sapiens) (UniProt O94804). The assay can be described thus: Inhibition of LOK Lys1 labeling site in human A-375 cells at 0.5 uM by KiNativ Profiling analysis relative to control. It counts as cell-based.
Assay [4] addresses Mitogen-activated protein kinase 8 (Homo sapiens, UniProt P45983). The assay can be described thus: Inhibition of JNK1 (unknown origin) Lys2 labeling site by KiNativ Profiling analysis.
Assay [5] has as its target Serine/threonine-protein kinase SIK3 (Homo sapiens) (UniProt Q9Y2K2). The assay can be described thus: Inhibition of QSK Lys2 labeling site in human A-375 cells at 5 uM by KiNativ Profiling analysis relative to control. It counts as cell-based.
The target in assay [6] is Ribosomal protein S6 kinase alpha-3 (Homo sapiens) (UniProt P51812). The assay can be described thus: Inhibition of RSK2 domain2 Protein Kinase Domain in human A-375 cells at 5 uM by KiNativ Profiling analysis relative to control. The class given is cell-based. The essentials:
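Live A375 melanoma cells treated with compound at 5 or 0.5 μM, then lysed. Lysate kinases were labeled with a lysine-reactive ATP or ADP-biotin probe. Inhibition was read as protection of labeling sites from the probe.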

The target of assay [7] is Cyclin-dependent kinase 1 (Homo sapiens) (UniProt P06493). The assay can be described thus: Inhibition of CDC2 Lys2 labeling site harbouring DLKPQNLLIDDKGTIK in human A-375 cells at 0.5 uM by KiNativ Profiling analysis relative to control. The class given is cell-based. Summed up:
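Live A375 melanoma cells were treated with compound at 5 or 0.5 μM. The cells were then lysed, and the lysates were labeled with a lysine-reactive ATP or ADP-biotin acyl probe (KiNativ). Inhibition is the compound's protection of each kinase labeling-site peptide from probe labeling, relative to untreated control.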

Assay [8] has as its target Serine/threonine-protein kinase 26 (Homo sapiens) (UniProt Q9P289). The assay can be described thus: Inhibition of MST4 Lys1 labeling site in human A-375 cells at 0.5 uM by KiNativ Profiling analysis relative to control. The class given is cell-based.
Assay [9] concerns the target Serine/threonine-protein kinase Nek7 (Homo sapiens) (UniProt Q8TDX7). The assay can be described thus: Inhibition of NEK7 Lys1 labeling site in human A-375 cells at 0.5 uM by KiNativ Profiling analysis relative to control. It counts as cell-based.
For assay [10], the target named is Phosphatidylinositol 4,5-bisphosphate 3-kinase catalytic subunit beta isoform (Homo sapiens) (UniProt P42338). The assay can be described thus: Inhibition of PIK3CB ATP labeling site in human A-375 cells at 0.5 uM by KiNativ Profiling analysis relative to control. The class given is cell-based.
Assay [11] has as its target T1, Aurora kinase A (Homo sapiens) (UniProt O14965).
T1 sequence (whole entry): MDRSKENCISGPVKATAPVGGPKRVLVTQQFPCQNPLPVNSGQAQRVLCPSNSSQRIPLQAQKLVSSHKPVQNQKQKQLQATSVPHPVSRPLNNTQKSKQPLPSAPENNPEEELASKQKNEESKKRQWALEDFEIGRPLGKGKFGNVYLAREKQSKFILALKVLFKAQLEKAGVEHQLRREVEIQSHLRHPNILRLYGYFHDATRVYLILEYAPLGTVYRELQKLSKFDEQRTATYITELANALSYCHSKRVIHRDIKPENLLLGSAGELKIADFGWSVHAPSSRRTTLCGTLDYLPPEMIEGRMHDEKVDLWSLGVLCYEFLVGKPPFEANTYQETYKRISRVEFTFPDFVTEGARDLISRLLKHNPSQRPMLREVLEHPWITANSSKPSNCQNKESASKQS
The assay can be described thus: Inhibition of AurA ATP Loop labeling site in human A-375 cells at 0.05 uM by KiNativ Profiling analysis relative to control. The class given is cell-based.

The target of assay [12] is Cyclin-dependent kinase 1 (Homo sapiens) (UniProt P06493). The assay can be described thus: Inhibition of CDC2 Lys2 labeling site harbouring VLHRDLKPQNLLIDDKGTIK in human A-375 cells at 0.05 uM by KiNativ Profiling analysis relative to control. It counts as cell-based.
Chain of Cyclin-dependent kinase 1 (Homo sapiens) (P06493 whole entry, looked up): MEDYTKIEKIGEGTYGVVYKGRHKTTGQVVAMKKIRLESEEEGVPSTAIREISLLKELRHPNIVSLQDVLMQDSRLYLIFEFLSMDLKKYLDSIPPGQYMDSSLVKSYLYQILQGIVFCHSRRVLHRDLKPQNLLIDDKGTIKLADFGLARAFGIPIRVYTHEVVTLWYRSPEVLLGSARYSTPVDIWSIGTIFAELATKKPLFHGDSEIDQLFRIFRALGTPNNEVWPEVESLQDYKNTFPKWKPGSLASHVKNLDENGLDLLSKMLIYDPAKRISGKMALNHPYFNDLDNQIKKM
Assay [13] deals with Cyclin-dependent kinase 10 (Homo sapiens) (UniProt Q15131). The assay can be described thus: Inhibition of CDK10 Lys2 labeling site in human A-375 cells at 0.05 uM by KiNativ Profiling analysis relative to control. The class given is cell-based.
The target of assay [14] is Dual specificity mitogen-activated protein kinase kinase 2 (Homo sapiens) (UniProt P36507). The assay can be described thus: Inhibition of MAP2K2 Lys2 labeling site in human A-375 cells at 0.05 uM by KiNativ Profiling analysis relative to control. The class given is cell-based.
Chain of Dual specificity mitogen-activated protein kinase kinase 2 (Homo sapiens) (P36507 whole entry): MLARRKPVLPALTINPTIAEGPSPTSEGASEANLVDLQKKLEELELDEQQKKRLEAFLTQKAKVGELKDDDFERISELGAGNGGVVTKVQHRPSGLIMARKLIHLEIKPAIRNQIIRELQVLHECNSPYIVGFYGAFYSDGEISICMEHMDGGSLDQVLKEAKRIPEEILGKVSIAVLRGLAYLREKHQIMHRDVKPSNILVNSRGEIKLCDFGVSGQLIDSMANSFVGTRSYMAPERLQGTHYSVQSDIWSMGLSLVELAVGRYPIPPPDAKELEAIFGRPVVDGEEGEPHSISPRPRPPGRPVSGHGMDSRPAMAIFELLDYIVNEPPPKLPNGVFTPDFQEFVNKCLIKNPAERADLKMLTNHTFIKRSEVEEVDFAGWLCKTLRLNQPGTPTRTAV
The target in assay [15] is Serine/threonine-protein kinase MARK2 (Homo sapiens) (UniProt Q7KZI7). The assay can be described thus: Inhibition of MARK2 Lys1 labeling site in human A-375 cells at 0.05 uM by KiNativ Profiling analysis relative to control. The class given is cell-based.
Assay [16] concerns the target Mitogen-activated protein kinase 9 (Homo sapiens, UniProt P45984). The assay can be described thus: Inhibition of JNK2 Lys2 labeling site in human Huh-7 cell lysate at 1 uM by KiNativ Profiling analysis relative to control. The class given is subcellular.
The target of assay [17] is Mitogen-activated protein kinase 14 (Homo sapiens, UniProt Q16539). The assay can be described thus: Inhibition of p38 alpha Lys2 labeling site in human Huh-7 cell lysate at 1 uM by KiNativ Profiling analysis relative to control. It counts as subcellular.
Chain of Mitogen-activated protein kinase 14 (Q16539 whole entry): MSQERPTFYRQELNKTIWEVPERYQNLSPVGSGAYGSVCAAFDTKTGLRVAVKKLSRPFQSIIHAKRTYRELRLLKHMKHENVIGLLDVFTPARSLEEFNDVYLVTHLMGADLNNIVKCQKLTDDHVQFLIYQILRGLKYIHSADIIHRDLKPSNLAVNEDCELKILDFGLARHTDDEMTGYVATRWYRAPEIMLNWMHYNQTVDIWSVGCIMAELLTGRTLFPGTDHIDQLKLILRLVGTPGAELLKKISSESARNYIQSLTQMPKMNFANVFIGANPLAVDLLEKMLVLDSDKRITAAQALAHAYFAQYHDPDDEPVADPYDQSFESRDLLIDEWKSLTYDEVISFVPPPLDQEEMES
Assay [18] in a line: Inhibition of IL-1 induced p38 MAPK phosphorylation level in TAK1 deficient mouse MEF cells at 500 nM incubated for 1 hr followed by IL-1 stimulation by Western blot analysis relative to control. The class given is functional.

Chain of Serine/threonine-protein kinase SIK3 (Homo sapiens) (Q9Y2K2 whole entry, looked up, the tested form may be a part): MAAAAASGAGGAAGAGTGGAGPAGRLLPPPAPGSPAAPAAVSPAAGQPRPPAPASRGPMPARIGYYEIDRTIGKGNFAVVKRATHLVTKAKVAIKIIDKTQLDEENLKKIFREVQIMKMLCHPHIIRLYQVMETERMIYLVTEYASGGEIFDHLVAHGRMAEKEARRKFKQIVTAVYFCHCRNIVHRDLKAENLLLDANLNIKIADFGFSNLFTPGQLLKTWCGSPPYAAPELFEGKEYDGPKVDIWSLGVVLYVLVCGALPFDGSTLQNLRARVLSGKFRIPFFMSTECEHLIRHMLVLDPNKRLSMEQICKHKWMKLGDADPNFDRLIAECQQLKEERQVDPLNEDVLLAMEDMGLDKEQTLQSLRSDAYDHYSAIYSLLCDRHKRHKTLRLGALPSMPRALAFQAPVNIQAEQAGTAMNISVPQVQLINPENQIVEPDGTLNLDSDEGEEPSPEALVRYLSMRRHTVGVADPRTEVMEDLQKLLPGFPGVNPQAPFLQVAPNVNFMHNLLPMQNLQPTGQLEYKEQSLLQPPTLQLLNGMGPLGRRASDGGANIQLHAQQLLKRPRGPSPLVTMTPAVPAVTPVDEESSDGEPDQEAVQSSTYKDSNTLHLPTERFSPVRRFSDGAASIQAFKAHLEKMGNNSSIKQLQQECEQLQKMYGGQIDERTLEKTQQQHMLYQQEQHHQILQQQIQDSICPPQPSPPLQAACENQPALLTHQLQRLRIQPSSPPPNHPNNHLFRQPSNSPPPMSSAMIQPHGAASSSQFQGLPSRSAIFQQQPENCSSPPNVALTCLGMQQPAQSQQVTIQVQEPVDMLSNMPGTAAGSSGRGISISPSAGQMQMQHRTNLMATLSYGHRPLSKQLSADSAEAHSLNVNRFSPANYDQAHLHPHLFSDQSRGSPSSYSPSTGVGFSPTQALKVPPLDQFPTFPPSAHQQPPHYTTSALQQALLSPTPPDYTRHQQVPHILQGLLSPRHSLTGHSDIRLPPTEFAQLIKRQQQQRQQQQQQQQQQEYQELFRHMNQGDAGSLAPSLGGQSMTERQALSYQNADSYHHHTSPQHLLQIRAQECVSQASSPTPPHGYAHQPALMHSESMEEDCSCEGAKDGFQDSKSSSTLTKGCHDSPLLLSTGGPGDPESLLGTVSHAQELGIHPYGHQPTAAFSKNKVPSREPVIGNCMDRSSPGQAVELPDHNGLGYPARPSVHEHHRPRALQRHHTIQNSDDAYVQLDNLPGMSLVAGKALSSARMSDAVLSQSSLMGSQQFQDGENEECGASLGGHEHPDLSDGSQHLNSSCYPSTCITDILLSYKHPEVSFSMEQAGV
Chain of Serine/threonine-protein kinase 26 (Homo sapiens) (Q9P289 2-416 limits assumed): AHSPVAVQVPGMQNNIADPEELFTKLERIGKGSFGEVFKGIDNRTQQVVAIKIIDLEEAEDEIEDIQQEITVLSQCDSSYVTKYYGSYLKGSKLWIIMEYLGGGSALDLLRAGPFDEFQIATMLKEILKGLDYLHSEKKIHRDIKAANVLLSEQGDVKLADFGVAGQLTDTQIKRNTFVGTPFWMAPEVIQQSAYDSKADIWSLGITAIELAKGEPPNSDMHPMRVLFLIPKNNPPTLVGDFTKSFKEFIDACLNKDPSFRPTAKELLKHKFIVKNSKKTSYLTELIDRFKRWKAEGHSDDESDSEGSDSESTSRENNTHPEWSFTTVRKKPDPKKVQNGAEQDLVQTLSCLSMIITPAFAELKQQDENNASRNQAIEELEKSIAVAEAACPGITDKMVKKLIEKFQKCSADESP
Chain of Serine/threonine-protein kinase Nek7 (Homo sapiens) (Q8TDX7 whole entry, looked up, canonical isoform): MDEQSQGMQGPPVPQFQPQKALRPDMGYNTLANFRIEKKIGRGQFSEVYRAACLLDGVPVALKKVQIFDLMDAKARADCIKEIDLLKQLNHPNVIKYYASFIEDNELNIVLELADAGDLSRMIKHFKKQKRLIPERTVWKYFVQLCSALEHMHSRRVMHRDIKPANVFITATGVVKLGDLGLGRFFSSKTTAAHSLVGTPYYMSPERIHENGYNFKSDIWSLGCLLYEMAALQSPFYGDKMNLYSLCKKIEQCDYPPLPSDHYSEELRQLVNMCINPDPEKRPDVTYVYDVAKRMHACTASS
Chain of Serine/threonine-protein kinase 10 (Homo sapiens) (O94804 whole entry, looked up): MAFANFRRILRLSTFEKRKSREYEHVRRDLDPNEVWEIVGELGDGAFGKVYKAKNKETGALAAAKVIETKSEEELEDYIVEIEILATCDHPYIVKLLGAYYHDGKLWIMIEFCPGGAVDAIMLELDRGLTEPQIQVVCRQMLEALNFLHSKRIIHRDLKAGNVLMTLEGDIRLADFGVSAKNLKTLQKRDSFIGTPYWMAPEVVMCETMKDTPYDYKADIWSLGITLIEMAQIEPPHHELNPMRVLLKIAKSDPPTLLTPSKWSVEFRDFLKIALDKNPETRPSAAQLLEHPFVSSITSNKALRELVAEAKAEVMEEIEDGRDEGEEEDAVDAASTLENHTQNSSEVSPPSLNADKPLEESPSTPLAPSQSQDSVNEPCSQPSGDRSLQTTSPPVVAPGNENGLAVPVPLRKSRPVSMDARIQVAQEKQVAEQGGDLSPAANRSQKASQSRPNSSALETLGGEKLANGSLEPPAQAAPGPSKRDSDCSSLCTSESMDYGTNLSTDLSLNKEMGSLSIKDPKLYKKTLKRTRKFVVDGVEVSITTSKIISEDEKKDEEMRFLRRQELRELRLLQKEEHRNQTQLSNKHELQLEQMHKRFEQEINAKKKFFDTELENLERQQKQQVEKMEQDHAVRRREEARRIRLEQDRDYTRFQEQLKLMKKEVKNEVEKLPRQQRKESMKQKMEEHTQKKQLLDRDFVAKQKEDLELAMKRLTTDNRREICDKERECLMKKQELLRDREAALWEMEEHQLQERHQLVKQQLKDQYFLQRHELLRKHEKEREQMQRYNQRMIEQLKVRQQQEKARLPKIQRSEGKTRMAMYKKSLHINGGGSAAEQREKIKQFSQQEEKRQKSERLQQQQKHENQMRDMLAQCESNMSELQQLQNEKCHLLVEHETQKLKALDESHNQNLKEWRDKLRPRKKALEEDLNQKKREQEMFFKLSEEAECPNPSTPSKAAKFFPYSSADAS
Chain of Mitogen-activated protein kinase 9 (P45984 whole entry, looked up): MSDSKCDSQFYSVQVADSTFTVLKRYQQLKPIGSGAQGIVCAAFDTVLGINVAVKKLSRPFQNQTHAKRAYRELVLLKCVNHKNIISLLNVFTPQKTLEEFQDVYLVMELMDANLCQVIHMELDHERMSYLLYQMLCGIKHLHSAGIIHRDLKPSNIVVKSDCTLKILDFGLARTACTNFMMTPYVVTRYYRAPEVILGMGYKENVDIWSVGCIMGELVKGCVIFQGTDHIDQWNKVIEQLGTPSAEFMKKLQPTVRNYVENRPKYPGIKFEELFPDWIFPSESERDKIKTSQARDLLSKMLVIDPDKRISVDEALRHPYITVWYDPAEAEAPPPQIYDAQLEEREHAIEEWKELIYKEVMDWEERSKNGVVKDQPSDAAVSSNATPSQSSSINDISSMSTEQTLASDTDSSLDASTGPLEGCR
Chain of Mitogen-activated protein kinase 8 (P45983 whole entry): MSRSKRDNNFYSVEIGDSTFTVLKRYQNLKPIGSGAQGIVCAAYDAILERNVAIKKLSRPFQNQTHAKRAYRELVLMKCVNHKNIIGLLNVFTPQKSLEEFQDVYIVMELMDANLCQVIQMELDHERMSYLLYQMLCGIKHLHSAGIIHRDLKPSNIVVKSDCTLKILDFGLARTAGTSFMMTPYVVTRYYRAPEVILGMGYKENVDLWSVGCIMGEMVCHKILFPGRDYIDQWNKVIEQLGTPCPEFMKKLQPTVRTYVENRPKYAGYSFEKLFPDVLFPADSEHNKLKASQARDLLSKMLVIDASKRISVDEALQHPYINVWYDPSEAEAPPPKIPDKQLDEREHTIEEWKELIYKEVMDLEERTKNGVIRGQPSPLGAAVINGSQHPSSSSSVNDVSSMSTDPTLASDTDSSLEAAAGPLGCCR

Turning to `CCN1CCN(Cc2ccc(NC(=O)c3ccc(C)c(/C=C/c4cnc5[nH]ccc5c4OC)c3)cc2C(F)(F)F)CC1`, the inhibition is 52.7% in assay [1]; over 99% in assay [2]; 60.7% in [3]; 28.6% in assay [5]; 33.3% in assay [6]; 6.3% in assay [7]. For the same molecule, the inhibition in assay [8] was found to be 2.8%; in [9] it was 7.8%; in assay [10] it was 37.6%; in assay [11], 14.1%; in assay [12], 6.4%; in [13], 30.7%. Moreover, the inhibition in assay [14] was -8.3%; in assay [15], 3%. Also, the IC50 in assay [4] is over 10 µM.

For `CNc1cc(Oc2cc(C(=O)Nc3cc(-n4cnc(C)c4)cc(C(F)(F)F)c3)ccc2C)ncn1`, the inhibition in assay [16] was determined as 18.4%; in assay [17], 50.2%. In [18], the inhibition at 0.5 µM was 100%.

Take `CCN1CCN(Cc2ccc(NC(=O)c3ccc(C)c(Oc4ccnc5[nH]ccc45)c3)cc2C(F)(F)F)CC1`: the inhibition in [1] was over 94%; in assay [2], 89.6%; in assay [3], 71.7%; in assay [5], 29.6%; in [6] it was 0.4%; in assay [7], 13.7%. For the same molecule, the inhibition in assay [8] is -0.4%; in assay [9], -0.5%; in [10], 8.8%; in assay [11], 32.5%; in [12], -2.9%; in assay [13], 7.8%. Further, the figures for the inhibition in assay [14] and in [15] were 6.1% and 1.2%, respectively. Further, the IC50 in assay [4] was over 10 µM.

Take `CNc1cc(Oc2cc(C(=O)Nc3cc(N4CCN(C)CC4)cc(C(F)(F)F)c3)ccc2C)ncn1`: the inhibition was 7% in assay [16] and 30.2% in assay [17]. For the same molecule, in assay [18], the inhibition at 0.5 µM worked out at 100%.

For orientation: inhibition means the relative decrease from the control value, in per cent. Broadly, the IC50 is the midpoint of a concentration-inhibition curve.
